Columns and labels:
[1] = target: Sodium-dependent dopamine transporter (Homo sapiens, UniProt Q01959); assay: Displacement of [3H]WIN-35428 from human DAT
[2] = target: Sodium-dependent serotonin transporter (Homo sapiens, UniProt P31645); assay: Displacement of [3H]Citalopram from human SERT
Summary of the method: (§1)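 Competitive radioligand binding at human transporters. The tritiated standard ligand matched each transporter: WIN-35,428 for DAT, citalopram for SERT, and nisoxetine for NET.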

[3] = target: Sodium-dependent noradrenaline transporter (Homo sapiens, UniProt P23975); assay: Displacement of [3H]nisoxetine from human NET; summary of the method: as §1
[4] = target: Monoamine transporters; serotonin & dopamine (Homo sapiens) (UniProt P31645+Q01959); assay: Selectivity for human DAT over human SERT; assay type: protein assay
[5] = target: Serotonin and norepinephrine transporters (SERT/NET) (Homo sapiens) (UniProt P31645+P23975); assay: Selectivity for human SERT over human NET; assay type: protein assay
[6] = target: Monoamine transporters; Norepinephrine & dopamine (Homo sapiens) (UniProt Q01959+P23975); assay: Selectivity for human DAT over human NET; assay type: protein assay
Chain of Monoamine transporters; Norepinephrine & dopamine (Homo sapiens) (P23975 whole entry, looked up): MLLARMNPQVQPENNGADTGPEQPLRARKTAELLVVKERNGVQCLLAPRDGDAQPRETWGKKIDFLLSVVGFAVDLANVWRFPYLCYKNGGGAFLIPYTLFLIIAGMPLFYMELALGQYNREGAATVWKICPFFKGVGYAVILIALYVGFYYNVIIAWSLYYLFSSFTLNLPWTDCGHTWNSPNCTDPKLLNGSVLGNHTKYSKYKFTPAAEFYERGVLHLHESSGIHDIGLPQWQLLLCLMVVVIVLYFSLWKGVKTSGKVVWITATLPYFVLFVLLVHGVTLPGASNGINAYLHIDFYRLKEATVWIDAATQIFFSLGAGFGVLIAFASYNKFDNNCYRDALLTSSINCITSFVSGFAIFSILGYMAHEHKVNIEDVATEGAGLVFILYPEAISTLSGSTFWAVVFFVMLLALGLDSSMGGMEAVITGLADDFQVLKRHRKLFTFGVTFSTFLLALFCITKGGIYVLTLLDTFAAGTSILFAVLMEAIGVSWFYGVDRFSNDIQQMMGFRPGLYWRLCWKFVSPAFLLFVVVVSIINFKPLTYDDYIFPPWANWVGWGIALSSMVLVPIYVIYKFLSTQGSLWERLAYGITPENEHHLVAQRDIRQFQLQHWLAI
Chain of Monoamine transporters; Norepinephrine & dopamine (Homo sapiens) (Q01959 whole entry, looked up): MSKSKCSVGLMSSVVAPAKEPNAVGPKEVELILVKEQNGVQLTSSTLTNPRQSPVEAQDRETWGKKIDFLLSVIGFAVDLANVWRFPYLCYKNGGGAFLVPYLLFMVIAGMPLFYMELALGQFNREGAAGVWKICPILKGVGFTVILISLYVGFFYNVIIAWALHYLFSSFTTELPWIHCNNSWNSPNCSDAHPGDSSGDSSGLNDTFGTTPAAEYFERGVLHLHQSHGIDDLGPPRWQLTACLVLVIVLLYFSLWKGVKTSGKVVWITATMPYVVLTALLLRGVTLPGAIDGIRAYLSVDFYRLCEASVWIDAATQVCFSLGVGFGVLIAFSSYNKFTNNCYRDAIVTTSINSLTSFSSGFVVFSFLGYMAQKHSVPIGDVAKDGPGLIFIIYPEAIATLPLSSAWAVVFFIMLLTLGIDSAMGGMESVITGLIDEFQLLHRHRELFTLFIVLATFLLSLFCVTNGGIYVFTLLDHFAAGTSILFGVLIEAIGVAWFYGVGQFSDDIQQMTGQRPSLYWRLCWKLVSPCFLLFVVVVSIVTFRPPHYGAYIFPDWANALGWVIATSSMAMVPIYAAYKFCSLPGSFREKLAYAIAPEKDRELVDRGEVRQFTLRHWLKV

Chain of Sodium-dependent dopamine transporter (Q01959 whole entry): as the sequence (Q01959 whole entry, looked up) above
Chain of Monoamine transporters; serotonin & dopamine (Homo sapiens) (P31645 whole entry, looked up): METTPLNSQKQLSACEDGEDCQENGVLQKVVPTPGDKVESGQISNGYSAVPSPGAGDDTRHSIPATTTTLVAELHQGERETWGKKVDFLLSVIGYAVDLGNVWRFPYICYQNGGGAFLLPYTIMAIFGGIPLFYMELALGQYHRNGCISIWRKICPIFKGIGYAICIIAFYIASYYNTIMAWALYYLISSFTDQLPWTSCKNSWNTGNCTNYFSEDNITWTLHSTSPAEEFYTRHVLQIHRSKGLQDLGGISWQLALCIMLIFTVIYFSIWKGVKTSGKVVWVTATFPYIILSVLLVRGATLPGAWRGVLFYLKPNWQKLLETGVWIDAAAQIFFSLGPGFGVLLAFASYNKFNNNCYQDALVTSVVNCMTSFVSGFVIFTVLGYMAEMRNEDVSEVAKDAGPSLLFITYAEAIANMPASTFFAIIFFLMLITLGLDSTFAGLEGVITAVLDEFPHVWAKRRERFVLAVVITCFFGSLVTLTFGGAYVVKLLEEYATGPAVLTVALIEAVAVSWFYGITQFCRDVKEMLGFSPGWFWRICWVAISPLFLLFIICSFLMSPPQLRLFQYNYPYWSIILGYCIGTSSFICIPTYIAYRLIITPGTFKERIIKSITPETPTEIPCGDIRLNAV
Chain of Monoamine transporters; serotonin & dopamine (Homo sapiens) (Q01959 whole entry, looked up): as the sequence (Q01959 whole entry, looked up) above
Chain of Sodium-dependent serotonin transporter (P31645 whole entry): as the sequence (P31645 whole entry, looked up) above
Chain of Serotonin and norepinephrine transporters (SERT/NET) (Homo sapiens) (P23975 whole entry, looked up): as the sequence (P23975 whole entry, looked up) above
Chain of Serotonin and norepinephrine transporters (SERT/NET) (Homo sapiens) (P31645 whole entry, looked up): as the sequence (P31645 whole entry, looked up) above
Chain of Sodium-dependent noradrenaline transporter (P23975 whole entry): as the sequence (P23975 whole entry, looked up) above

| SMILES | IC50 [1] | IC50 [2] | IC50 [3] | Ratio IC50 [4] | Ratio IC50 [5] | Ratio IC50 [6] |
| --- | --- | --- | --- | --- | --- | --- |
| CN1C2CCC1CC(O)(C1c3ccccc3-c3ccccc31)C2 (centres undefined) | 0.543 µM | 35.4 µM | 158 µM | 0.015 | 0.22 | 0.0034 |
| CN1C2CCC1CC(O)(c1ccccc1-c1ccccc1)C2 (centres undefined) | 3.98 µM | 2.52 µM | 66.3 µM | 1.58 | 0.038 | 0.06 |
| CN1C2C=C(c3ccc4c(c3)Cc3ccccc3-4)CC1CC2 (centres undefined) | 0.757 µM | 0.0145 µM | 3.36 µM | 52.2 | 0.0043 | 0.23 |
| CN1C2C=C(C3c4ccccc4-c4ccccc43)CC1CC2 (centres undefined) | 9.35 µM | 0.69 µM | 82.7 µM | 13.6 | 0.0083 | 0.113 |
| CN1C2C=C(c3ccccc3-c3ccccc3)CC1CC2 (centres undefined) | – | 1.71 µM | 6.43 µM | 5.4 | 0.27 | 1.44 |
| CN1C2CCC1CC(O)(C1c3ccccc3-c3ccc(Br)cc31)C2 (centres undefined) | 16.8 µM | 2.57 µM | 62.6 µM | 6.5 | 0.041 | 0.27 |
| C[N+]1(CCl)C2C=C(c3ccccc3-c3ccccc3)CC1CC2 (centres undefined) | 67 µM | 16.1 µM | 2.02 µM | 4.2 | 8 | 33.2 |
| CN1C2C=C(c3c[nH]c4ccccc34)CC1CC2 (centres undefined) | 0.603 µM | 0.0726 µM | 3.96 µM | 8.3 | 0.018 | 0.15 |
| CN1C2CCC1CC(O)(c1cccc(-c3ccccc3)c1)C2 (centres undefined) | 21.9 µM | 3.77 µM | 41.5 µM | 5.81 | 0.091 | 0.53 |
| CN1C2C=C(c3cccc(-c4ccccc4)c3)CC1CC2 (centres undefined) | 7.22 µM | 0.67 µM | 23 µM | 10.8 | 0.029 | 0.314 |
